CHO parental Ca – ATP-evoked calcium signal inhibitors, parental CHO, primary screen, counter-screen for OX1R antagonist project, cell-based, fluorescence, Fluo-8 calcium dye. parental CHO-K1, ATP-induced calcium, Fluo-8 fluorescence. 330,000 compounds, 0.63% hits. AID 463079, 2010. inhibition, % at 5.6 µM;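 active = inhibition above that plate's mean sample inhibition plus 3 SD, cut at about 26% in these data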
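Material: parental CHO cells / Compound: single nominal dose of 5.6 µM per compound / Signal: Fluo-8 fluorescence / Replicates: singlicate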
TAAR1 antag – human TAAR1 antagonists, primary screen, Fluo-8 calcium fluorescence, CHO RD-HGA16 cells. 360,000 compounds, 1.5% hits. antagonist. Trace amine-associated receptor 1 (Homo sapiens), Q96RJ0. inhibition, % at 3 µM;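 active = inhibition above a per-plate cutoff, the mean inhibition of test compounds on that plate plus 3 SD, cut at about 49% in these data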
Target sequence (Q96RJ0 whole entry, looked up): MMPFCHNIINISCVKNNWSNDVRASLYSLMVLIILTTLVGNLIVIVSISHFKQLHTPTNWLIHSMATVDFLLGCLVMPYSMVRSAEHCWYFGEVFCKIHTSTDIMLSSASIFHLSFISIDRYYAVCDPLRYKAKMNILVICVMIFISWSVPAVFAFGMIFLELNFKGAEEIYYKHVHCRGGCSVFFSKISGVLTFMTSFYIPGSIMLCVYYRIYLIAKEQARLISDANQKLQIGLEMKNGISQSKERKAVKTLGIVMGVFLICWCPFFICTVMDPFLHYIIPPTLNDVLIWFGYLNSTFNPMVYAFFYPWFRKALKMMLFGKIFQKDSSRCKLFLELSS
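Assay system: RD-HGA16 CHO cells with stable hTAAR1 and Gα16 / Reagent: EC80 β-phenethylamine stimulus / Doses: 3 µM, single point / Timing: dye loading 75 min at 37 °C, then 30 min room temperature / Measured by: Fluo-8 intracellular calcium dye fluorescence, real-time kinetic reads / Controls: vehicle wells and EC80 agonist wells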
OX1R antag-1 – OX1R (HCRTR1) antagonists, primary screen, fluorescence, CHO/OX1R cells, Fluo-8 calcium, orexin A; Orexin/Hypocretin receptor type 1 (Homo sapiens), O43613; Fluo-8 calcium fluorescence; inhibition, % at 5 µM; 330,000 compounds, 0.43% hits;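 active = inhibition above its plate's threshold, mean inhibition of all tested compounds on the plate plus 3 SD, cut at about 37% in these data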
Target sequence (O43613 whole entry, looked up): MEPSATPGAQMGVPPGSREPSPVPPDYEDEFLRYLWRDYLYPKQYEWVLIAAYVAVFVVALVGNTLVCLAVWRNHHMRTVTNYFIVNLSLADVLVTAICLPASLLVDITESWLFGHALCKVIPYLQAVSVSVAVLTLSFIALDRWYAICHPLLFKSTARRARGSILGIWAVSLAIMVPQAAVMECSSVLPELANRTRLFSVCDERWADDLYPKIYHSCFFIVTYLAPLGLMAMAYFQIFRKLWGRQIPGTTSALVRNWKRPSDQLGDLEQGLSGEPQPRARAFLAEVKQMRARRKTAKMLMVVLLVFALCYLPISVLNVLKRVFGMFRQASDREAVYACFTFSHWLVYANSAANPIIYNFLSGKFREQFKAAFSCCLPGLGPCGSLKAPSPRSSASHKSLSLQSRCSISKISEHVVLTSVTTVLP
OX1R antag-2 – antagonists of human orexin 1 receptor (OX1R); OX1R-expressing cells, FRET antagonist read-out; inhibition, % at 6.6 µM; 330,000 compounds, 1.8% hits; AID 485270, 2010; in the data active = inhibition mostly above about 38%, no sharp cut-off; inactive = mostly below about 40%
TAAR1 agonist – human TAAR1 agonists, primary screen, Fluo-8 calcium fluorescence, CHO RD-HGA16 cells | Trace amine-associated receptor 1 (Homo sapiens), Q96RJ0 | vehicle wells 0%, saturating PEA agonist 100% | activation, % at 3 µM | 360,000 compounds, 0.99% hits | AID 624467, 2012;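 active = activation above the mean activation of all test compounds in the run plus 3 SD, cut at about 38% in these data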
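Test system: RD-HGA16 (CHO) cells co-expressing Gα16 and hTAAR1; dosing: one-point dosing at 3 µM (nominal); timing: 17-24 h seeding, 75 min 37 °C dye, 30 min RT; signal: kinetic Fluo-8 calcium fluorescence; read-out basis: % activation relative to PEA EC100 response; controls: DMSO and PEA EC100; replicates: n 1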
GPR7 antagonist – GPR7 receptor antagonists, primary screen, cell-based, fluorescence, single concentration; Neuropeptides B/W receptor type 1 (Homo sapiens), P48145; GPR7-expressing cells, fluorescence antagonist assay; inhibition, % at 4.4 µM; 290,000 compounds, 1.1% hits; AID 1861, 2009; in the data active = inhibition above about 16%, passing the limit was not always enough;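 also: cells stimulated with the agonist NPW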
TAAR1 nonsel count – nonselective antagonists in TAAR1 counter-screen cells, counter-screen for hTAAR1 antagonist project, cell-based, fluorescence, calcium. shares compounds with TAAR1 antag. AID 651780, 2012. counterscreen cell line, antagonist mode. inhibition, % at 3 µM. 2,400 compounds, 77% hits; in the data active = inhibition above about 22%;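 also: CHO-Ga16 host cells stimulated with ATP at an EC80 level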
TAAR1 ant conf – human TAAR1 antagonists, retest of hits, confirmation, cell-based, fluorescence; shares compounds with TAAR1 antag; TAAR1-expressing cells, fluorescence antagonist read-out; inhibition, % at 3 µM; 2,400 compounds, 40% hits; AID 651785, 2012; in the data active = inhibition above about 49%;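 also: CHO-Ga16 host cells challenged with agonist PEA near its EC80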
Ga16 ag counter – calcium activation in Ga16-expressing cells, counter-screen for TAAR1 antagonist project, cell-based, fluorescence | agonist counterscreen | shares compounds with TAAR1 antag | activation, % at 3 µM | 2,400 compounds, 18% hits; in the data active = activation above about 12%
TAAR1 ag counter – TAAR1 activation by candidate antagonists – cell-based, fluorescence, counter-screen for TAAR1 antagonist project | hTAAR1 cell line, agonist mode | shares compounds with TAAR1 antag | activation, % at 3 µM | 2,400 compounds, 2% hits; in the data active = activation above about 37%;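 also: CHO cells stably expressing TAAR1 with calcium dye readout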
Numbers stand for hits; n = inactive; x = not tested or not shown. Only some compounds are listed: those with a hit (about 4.6% of all), similar ones and a draw of the others.

SMILES | CHO parental Ca | TAAR1 antag | OX1R antag-1 | OX1R antag-2 | TAAR1 agonist | GPR7 antagonist | TAAR1 nonsel count | TAAR1 ant conf | Ga16 ag counter | TAAR1 ag counter
O=[N+]([O-])c1cccc(-c2ccc(/C=N/n3c(-c4ccccc4)n[nH]c3=S)o2)c1 | n | n | n | n | n | n | x | x | x | x
CN(C)C1CN(Cc2cn(Cc3cccc(C(F)(F)F)c3)nn2)S(=O)(=O)C1 (stereo not drawn) | x | n | x | x | n | x | x | x | x | x
Cc1cc2nc(-c3ccccc3)c(Cc3cccc(Cl)c3)n2c(C)c1Br | x | n | x | x | n | x | x | x | x | x
CCOCc1c(C(=O)NC2=Nc3ccccc3NC(CC)=C2C(=O)OCC)oc2ccccc12 | n | 61 | n | 40 | n | n | 30 | 55 | n | n
COc1cccc(CN2C(=O)[C@H]3Cc4c([nH]c5ccccc45)C(C)(C)N3C2=O)c1 | n | 61 | n | n | n | x | 25 | n | n | n
CCCN(CC1CC1)C(=O)COC(=O)c1ccc2c(c1)C(=O)N(c1ccc(OCC)cc1)C2=O | n | 55 | n | n | n | n | 30 | n | n | n
CCN=C1SC(C(=O)Nc2ccc(OCC)cc2)CC(=O)N1CC (stereo not drawn) | n | n | n | n | n | n | x | x | x | x
Cc1sc2ncnc(N3CCC(C(=O)NNC(=O)COc4ccccc4F)CC3)c2c1C | n | 65 | n | n | n | x | 31 | n | n | n
CN(C)c1cccc(NC(=O)c2cccc3c(-c4ccc(F)c(F)c4)coc23)c1 | x | n | x | x | n | x | x | x | x | x
COC(=O)c1ccc(NC(=O)c2cccc(N3C(=O)C4C5C=CC(C6CC56)C4C3=O)c2)cc1 (stereo not drawn) | n | 65 | n | n | n | n | 58 | 75 | 15 | n
C[C@@H]1CNCCN1c1ccc(N2CCS(=O)(=O)CC2)c(C#N)c1 | x | n | x | x | n | x | x | x | x | x
COc1cccc(NC(=O)N2CCN(c3nc(-c4cccc(OC)c4)cs3)CC2)c1 | n | 73 | n | n | n | n | 35 | n | n | n
C[C@H]1CN([C@@H](C)CO)C(=O)c2cc(C#CCC3CCCC3)cnc2O[C@@H]1CN(C)C(=O)CC1CC1 | x | n | x | x | n | x | x | x | x | x
CC(C)(C)c1ccc(C(=O)N2CCC(=O)N([C@H](COCc3ccccc3)Cc3ccccc3)CC2)cc1 | x | 71 | x | x | n | x | 27 | 50 | n | n
O=C(Nc1nc(-c2ccc(F)c(F)c2)cs1)c1ccc(OCC2CCCO2)cc1 (stereo not drawn) | n | 54 | n | n | n | n | 33 | n | n | n
CCOC(=O)c1cnc(SCC(=O)Nc2ccc(NC(C)=O)c(OC)c2)nc1N | n | n | n | n | n | n | x | x | x | x
COc1ccc(N(CC(=O)NCCSc2ccccc2)S(=O)(=O)c2ccccc2)cc1 | n | 65 | n | n | n | n | 22 | n | n | n
CCC(C)n1c(NC(=O)c2ccccc2)c(C#N)c2nc3ccccc3nc21 (stereo not drawn) | n | 54 | n | n | n | n | 28 | n | n | n
O=[N+]([O-])CC(c1ccccc1)c1c[nH]c2ccccc12 (stereo not drawn) | n | n | n | n | n | x | x | x | x | x
CC(C)(C)c1ccc(OCc2ccc(C(=O)Nc3cccnc3)o2)cc1 | 29 | 75 | n | n | n | n | 50 | 61 | n | n
COc1cccc(Nc2nc(-c3sc(NC(=O)c4ccco4)nc3C)cs2)c1 | n | 52 | n | n | n | n | 22 | n | n | n
CCOc1ccccc1OCCCOc1ccc([N+](=O)[O-])cc1Cl | n | n | n | n | n | n | x | x | x | x
COc1ccc2c(c1)-c1c(ssc1=S)C(C)(C)N2S(=O)(=O)c1ccc(C)cc1 | n | n | n | n | n | n | x | x | x | x
N#Cc1ccccc1S(=O)(=O)N1CCN(Cc2cc3c(cc2Br)OCCO3)CC1 | x | n | x | x | n | x | x | x | x | x
COCCN(C(=O)COC(=O)c1c(C)nn(-c2ccccc2)c1C)c1c(N)n(Cc2ccccc2)c(=O)[nH]c1=O | x | n | x | x | n | x | x | x | x | x
SMILES | CHO parental Ca | TAAR1 antag | OX1R antag-1 | OX1R antag-2 | TAAR1 agonist | GPR7 antagonist | TAAR1 nonsel count | TAAR1 ant conf | Ga16 ag counter | TAAR1 ag counter
Cc1nc(NC(=O)C(C)(C)C)sc1-c1nc(N)sc1-n1cc(-c2ccccc2)nn1 | x | n | x | x | n | x | x | x | x | x
COc1ccc(-c2cc(C(=O)OCC(=O)NC3CC3)c3ccccc3n2)cc1 | n | n | n | n | n | x | x | x | x | x
Cc1c(/C=N/NC(=O)c2ccccc2O)c2ccccn2c1C(=O)c1ccc(F)cc1 | n | 93 | n | n | n | n | 48 | 94 | 12 | n
CCCCCc1c(-c2cccc(F)c2)ncn1CCc1ccccc1OC | x | n | x | x | n | x | x | x | x | x
COc1cccc(NC(=O)c2cc(=O)c3ccccc3o2)c1 | n | n | n | n | n | n | x | x | x | x
CN1CCC(N(C)C(=O)c2ccc(Cl)c(S(=O)(=O)N3CCc4ccccc43)c2)CC1 | n | n | n | n | n | x | x | x | x | x
CC(C)c1cc(=O)oc2c3c4c(cc12)CCCN4CCC3 | n | n | n | n | n | n | x | x | x | x
CC(C)CC(NS(=O)(=O)OCC(Cl)(Cl)Cl)c1ccccc1 (stereo not drawn) | n | 86 | n | n | n | n | n | n | n | n
COC(=O)c1ccccc1NC(=O)COC(=O)/C=C/c1cccs1 | n | 60 | n | n | n | x | n | n | n | n
C=CCn1c(SCc2c(C)noc2C)nc2cc(C(=O)O)ccc2c1=O | n | 76 | n | n | n | n | n | n | n | n
Cc1cc(C)cc(OCC(=O)Nc2ccc(N3CCN(C(=O)c4ccco4)CC3)cc2)c1 | n | 74 | n | n | n | n | 43 | 62 | 12 | n
Cc1nc2ccccc2c(=O)n1/N=C/c1cn[nH]c1-c1ccccc1 | n | 58.2 | n | n | n | n | 26.8 | n | n | n

Assay outcomes deposited in PubChem BioAssay by The Scripps Research Institute Molecular Screening Center.
